Calls of active or inactive are those of the source. No cut-off for these calls is given here.
Key:
[1] = biological target: T1, Sodium-dependent serotonin transporter (Homo sapiens, UniProt P31645); assay: Displacement of [3H]citalopram from human SERT expressed in HEK293 cells; type: cell-based
Outline: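 Membrane homogenates from HEK-293 cells stably expressing human SERT, incubated 1 h at 25 °C with 2 nM [3H]citalopram (85 Ci/mmol) and increasing test concentrations. Non-specific binding defined with 10 µM fluoxetine. Specific binding plotted against −log drug concentration, and the midpoint of the displacement curve was taken as IC50.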

[2] = biological target: T2, Sodium-dependent dopamine transporter (Homo sapiens, UniProt Q01959); assay: Inhibition of human DAT at 1 uM
[3] = biological target: T3, Sodium-dependent noradrenaline transporter (Homo sapiens, UniProt P23975); assay: Inhibition of human NET at 1 uM
[4] = tested on: Rattus norvegicus; assay: Increase in fluoxetine-induced serotonin concentration in rat frontal cortex by microdialysis at 10 mg/kg, po; type: functional, organism-based; parameters: dose 10 mg/kg
[5] = biological target: T2, Sodium-dependent dopamine transporter; assay: Displacement of [125I]RTI-55 from human DAT expressed in HEK293 cells; type: cell-based
Outline: (§1)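 Membrane homogenates from HEK-293 cell lines stably transfected with the human transporter, incubated with 125I ligands: [125I]RTI-55 for SERT (260 pM) and DAT (125 pM), and custom [125I]nisoxetine for NET (300 pM). Reactions run in 384-well format and filter-harvested. IC50 taken from a 20-point concentration curve in a single experiment.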

[6] = biological target: T3, Sodium-dependent noradrenaline transporter; assay: Displacement of [125I]Nisoxetine from human NET expressed in HEK293 cells; type: cell-based; outline: as §1
[7] = tested on: Rattus norvegicus; assay: Increase in fluoxetine-induced serotonin concentration in rat frontal cortex by microdialysis at 1 mg/kg, ip; type: functional, organism-based; parameters: dose 1 mg/kg
[8] = biological target: T1, Sodium-dependent serotonin transporter; assay: Displacement of [125I]RTI-55 from human SERT expressed in HEK293 cells; type: cell-based; outline: as §1

T1 sequence (P31645 whole entry): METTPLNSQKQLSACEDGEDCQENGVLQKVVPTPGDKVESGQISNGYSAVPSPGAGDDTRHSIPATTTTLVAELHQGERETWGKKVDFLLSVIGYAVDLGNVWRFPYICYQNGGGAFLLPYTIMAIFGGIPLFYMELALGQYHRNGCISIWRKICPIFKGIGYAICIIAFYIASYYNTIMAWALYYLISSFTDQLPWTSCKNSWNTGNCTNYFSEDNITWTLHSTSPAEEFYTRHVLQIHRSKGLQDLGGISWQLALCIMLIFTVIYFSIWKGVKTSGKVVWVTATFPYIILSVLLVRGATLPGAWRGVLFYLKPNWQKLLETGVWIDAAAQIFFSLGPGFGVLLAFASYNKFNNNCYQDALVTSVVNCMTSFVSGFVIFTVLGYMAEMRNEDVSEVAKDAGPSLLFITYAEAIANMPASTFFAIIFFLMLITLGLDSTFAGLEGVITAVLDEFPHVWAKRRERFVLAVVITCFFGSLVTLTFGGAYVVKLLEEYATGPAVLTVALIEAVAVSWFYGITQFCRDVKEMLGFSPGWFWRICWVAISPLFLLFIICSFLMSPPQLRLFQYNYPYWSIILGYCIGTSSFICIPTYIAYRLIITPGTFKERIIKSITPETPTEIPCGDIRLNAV
T3 sequence (P23975 whole entry): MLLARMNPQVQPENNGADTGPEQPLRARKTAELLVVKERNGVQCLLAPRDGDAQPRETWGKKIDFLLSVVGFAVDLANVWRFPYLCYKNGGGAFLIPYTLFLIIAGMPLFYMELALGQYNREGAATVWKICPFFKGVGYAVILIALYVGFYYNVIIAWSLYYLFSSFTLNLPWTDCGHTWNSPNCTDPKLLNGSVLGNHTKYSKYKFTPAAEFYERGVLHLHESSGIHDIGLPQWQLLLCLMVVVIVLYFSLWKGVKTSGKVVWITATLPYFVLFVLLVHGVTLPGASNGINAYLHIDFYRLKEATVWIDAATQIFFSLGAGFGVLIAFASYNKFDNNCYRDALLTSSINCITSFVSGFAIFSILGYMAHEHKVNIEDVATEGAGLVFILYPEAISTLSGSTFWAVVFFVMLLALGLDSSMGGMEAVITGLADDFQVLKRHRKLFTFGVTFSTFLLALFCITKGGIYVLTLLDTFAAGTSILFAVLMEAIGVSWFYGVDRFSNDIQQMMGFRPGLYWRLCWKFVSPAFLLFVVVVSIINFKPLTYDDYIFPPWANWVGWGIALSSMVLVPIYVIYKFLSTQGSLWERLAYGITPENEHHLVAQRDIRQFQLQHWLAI
T2 sequence (Q01959 whole entry): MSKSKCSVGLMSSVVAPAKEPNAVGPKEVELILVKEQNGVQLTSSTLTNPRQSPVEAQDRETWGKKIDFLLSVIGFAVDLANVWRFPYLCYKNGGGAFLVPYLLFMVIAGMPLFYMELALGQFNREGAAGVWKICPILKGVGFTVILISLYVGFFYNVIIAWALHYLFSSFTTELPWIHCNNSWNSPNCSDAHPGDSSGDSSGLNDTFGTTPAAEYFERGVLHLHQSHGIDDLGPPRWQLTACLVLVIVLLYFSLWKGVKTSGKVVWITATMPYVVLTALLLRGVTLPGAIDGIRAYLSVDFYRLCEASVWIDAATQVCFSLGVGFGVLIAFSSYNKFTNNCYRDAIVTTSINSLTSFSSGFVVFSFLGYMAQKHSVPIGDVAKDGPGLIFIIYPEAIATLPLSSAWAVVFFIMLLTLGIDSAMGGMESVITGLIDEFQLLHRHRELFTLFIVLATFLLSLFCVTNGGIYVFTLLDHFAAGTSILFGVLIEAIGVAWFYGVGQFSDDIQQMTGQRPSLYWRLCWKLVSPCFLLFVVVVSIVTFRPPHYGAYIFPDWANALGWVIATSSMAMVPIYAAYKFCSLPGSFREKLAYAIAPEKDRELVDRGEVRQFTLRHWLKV

`CN1CC=C(c2c[nH]c3ccc(C#N)cc23)CC1` showed an IC50 [1] of 19 nM, an inhibition [2] of 56% and an inhibition [3] of 15%.

`Cc1ccc2[nH]cc(C3=CCN(C)CC3)c2c1` was tested, and the IC50 [1] was 910 nM.

`CN(C)C1CC=C(c2c[nH]c3ccc([N+](=O)[O-])cc23)CC1` (stereo not given) was tested, and the IC50 [1] was 1 nM, the inhibition [2] was 74% and the inhibition [3] was 81%.

Compound `CN1CC=C(c2c[nH]c3ccccc23)CC1` has an IC50 [1] of 690 nM.

For `CN(C)C1CC=C(c2c[nH]c3ccc(C#N)cc23)CC1` (stereo not given), the IC50 [1] was 1.6 nM, the inhibition [2] was 71% and the Activity [4] was “Active”. The IC50 [5] was 97 nM, the IC50 [6] was 57 nM and the Activity [7] was “Active”. The inhibition [3] was 90% and the IC50 [8] was 0.34 nM.

`CN(C)C1CC=C(c2c[nH]c3ccc(Cl)cc23)CC1` (stereo not given) showed an IC50 [1] of 19 nM, an inhibition [2] of 16% and an inhibition [3] of 34%.

For `CN1CC=C(c2c[nH]c3ccc(F)cc23)CC1`, the IC50 [1] was 160 nM.

For `CN(C)C1CC=C(c2c[nH]c3ccc(F)cc23)CC1` (stereo not given), the IC50 [1] was 14 nM, the inhibition [2] was 23% and the inhibition [3] was 35%.

`CN(C)[C@@H]1CC=C(c2c[nH]c3ccc(C#N)cc23)CC1` was tested, and the IC50 [1] was 1.1 nM, the IC50 [5] was 80 nM and the IC50 [6] was 37 nM. It also gave an IC50 [8] of 0.56 nM.

`CN(C)C1CC=C(c2c[nH]c3ccc(Br)cc23)CC1` (stereo not given) showed an IC50 [1] of 5.3 nM, an inhibition [2] of 95% and an inhibition [3] of 99%.

`COc1ccc2[nH]cc(C3=CCC(N(C)C)CC3)c2c1` (stereo not given) gave an IC50 [1] of 150 nM.

With `CN(C)C1CC=C(c2c[nH]c3ccccc23)CC1` (stereo not given) the IC50 [1] was 3.1 nM, the inhibition [2] was 67% and the inhibition [3] was 70%.

`CN(C)[C@H]1CC=C(c2c[nH]c3ccc(C#N)cc23)CC1` showed an IC50 [1] of 0.72 nM, an IC50 [5] of 290 nM and an IC50 [6] of 390 nM. The IC50 [8] was 0.4 nM.

In the case of `Cc1ccc2[nH]cc(C3=CCC(N(C)C)CC3)c2c1` (stereo not given), the IC50 [1] is reported as 770 nM.

With `COc1ccc2[nH]cc(C3=CCN(C)CC3)c2c1` the IC50 [1] was 730 nM.

For `CN1CC=C(c2c[nH]c3ccc(Br)cc23)CC1`, the IC50 [1] was 210 nM.

`CN1CC=C(c2c[nH]c3ccc([N+](=O)[O-])cc23)CC1` was tested, and the IC50 [1] was 40 nM, the inhibition [2] was 73% and the inhibition [3] was 27%.

Work on `CN1CC=C(c2c[nH]c3ccc(Cl)cc23)CC1` yielded an IC50 [1] of 240 nM.
